# A selection: hits, their analogues and other compounds. The true share with any hit is near 3.5%.
# MrgX1 ag = activates human MrgX1 receptor signaling; AID 588627; MrgX1-HEK293 cells, Fluo-4 calcium fluorescence, agonist mode; active compounds read high; B-score at 10 µM; Q96LB2; hit rate 0.44% among 310,000;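 active means calcium response B-score plate-corrected fluorescence ratio at least 3 library SD, with starting fluorescence B-score inside 5 SD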
# Target sequence (Q96LB2 whole entry, looked up): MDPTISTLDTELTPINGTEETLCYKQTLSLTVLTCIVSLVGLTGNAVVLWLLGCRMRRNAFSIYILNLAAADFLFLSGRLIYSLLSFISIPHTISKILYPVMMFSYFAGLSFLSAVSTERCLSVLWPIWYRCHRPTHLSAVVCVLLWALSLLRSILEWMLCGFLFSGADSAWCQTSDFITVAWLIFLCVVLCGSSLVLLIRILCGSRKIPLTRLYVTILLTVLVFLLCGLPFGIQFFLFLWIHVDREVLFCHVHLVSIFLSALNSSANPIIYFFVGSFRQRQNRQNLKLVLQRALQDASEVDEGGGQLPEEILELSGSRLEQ
#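 Material: HEK293 cells stably expressing human MrgX1 receptor | Quantity: 15,000 cells per well | Times: Cells plated overnight, dye loaded 0.5 h 37 °C, 0.5 h room temperature | Measured by: Kinetic Fluo-4 NW fluorescence of intracellular calcium | Control set: Positive and negative controls per plate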
# MrgX1 PAM = human MrgX1 positive allosteric modulation, primary screen. MrgX1-HEK293, Fluo-4 calcium flux, FDSS; active compounds read high. Q96LB2. hit rate 0.63% among 310,000. B-score at 10 µM;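 active means plate-corrected calcium response at least 3 library SD above typical, normal starting fluorescence, not activating the receptor alone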;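 further: compound read alongside a low EC10 to EC30 dose of BAM8-22 agonist; peak minus trough fluorescence over baseline measured at the second addition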
# MrgX1 antag = human MrgX1 receptor antagonism, primary screen; hit rate 1.3% among 310,000; B-score at 10 µM; Q96LB2; MRGX1-HEK293 calcium flux, Fluo-4, BAM8-22 antagonism; active compounds read low; AID 588676;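 active means calcium-response B-score plate-corrected more than 3 library SD below zero, starting fluorescence within 5 deviations, no agonist response on first addition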;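 further: peak minus trough fluorescence over baseline after final BAM8-22 challenge near maximal dose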
# RGS4 pot = potentiators or activators of RGS4; HEK293 M3R/inducible RGS4, carbachol calcium flux Fluo4; active compounds read low; B-score at 10 µM; hit rate 0.92% among 310,000; AID 463111;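 active means B-score of the integrated calcium signal more than 4 SD below the library mean, with starting fluorescence not abnormally high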;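 further: negative B-score means reduced calcium response which marks RGS4 activation or potentiation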
#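 Test system: HEK293 cells with stable M3R and inducible RGS4; also added: carbachol at ECmax as muscarinic agonist stimulus; schedule: dye loading 30 min 37 °C, buffer rest 30 min RT; technique: kinetic calcium fluorescence imaging with Fluo4-AM dye, 2 µM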
# RGS4 inh = inhibitors of human RGS4; HEK293 M3R/RGS4 inducible, Fluo-4 calcium flux; active compounds read high; triggered by carbachol at its EC20; B-score at 10 µM; hit rate 0.45% among 310,000; AID 463165;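 active means B-score, a plate-corrected calcium signal, over three deviations above library mean, with baseline fluorescence within five deviations of library mean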;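 further: RGS4 expression induced by doxycycline in cells with stable M3 receptor; B-score is computed from the integrated fluorescence ratio over baseline after carbachol; higher B-score means a larger calcium signal and so more RGS4 inhibition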
# Target sequence (P49798 whole entry, looked up): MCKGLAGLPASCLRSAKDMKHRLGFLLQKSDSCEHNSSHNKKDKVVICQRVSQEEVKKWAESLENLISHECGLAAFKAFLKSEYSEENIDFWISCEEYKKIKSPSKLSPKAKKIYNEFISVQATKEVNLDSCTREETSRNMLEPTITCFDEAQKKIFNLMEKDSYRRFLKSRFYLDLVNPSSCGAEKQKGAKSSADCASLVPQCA
# An asterisk follows results filed as active; i = inactive; nt = no result shown.
SMILES,MrgX1 ag,MrgX1 PAM,MrgX1 antag,RGS4 pot,RGS4 inh
CC1CN=C(NCCc2ccccc2)S1 (configuration not stated),i,i,i,i,i
CCCCC/C(=N\O)c1c[nH]c2ccccc12,i,i,-6.61*,i,i
O=C1/C(=C/c2cc3c(cc2Cl)OCO3)N2CCC1CC2,i,i,i,i,i
O=C(c1ccc(F)cc1)N1CCC2(CC1)OCCO2,i,i,i,i,i
N/C(=N/[N+](=O)[O-])N1CCN(C(=O)Oc2ccc([N+](=O)[O-])cc2)CC1,i,i,i,i,i
CN1CCN(c2ccc(N)cc2Cl)CC1,i,i,-5.26*,i,i
O=[N+]([O-])c1cccc(NP(=O)(Oc2ccccc2)Oc2ccccc2)c1,i,i,i,i,i
O=[N+]([O-])c1cc(O)c(O)c([N+](=O)[O-])c1,i,i,-5.37*,nt,nt
N#CC(C#N)=Cc1cccnc1,i,i,-4.59*,i,i
CCN1CCN(Cc2ccc(OC(F)(F)F)cc2)CC1,i,i,i,i,i
Cc1ccc(Cn2cc(C=O)c(-c3ccc(F)cc3)n2)cc1,i,7.57*,i,i,i
CC(Cc1ccccc1Sc1ccccc1)N(C)C (configuration not stated),i,i,i,-9.33*,i
O=C1NC(=O)N(c2ccccc2)C(=O)/C1=C/c1coc2ccc(O)cc2c1=O,26.6*,i,i,i,i
Clc1ccc(C(c2ccc(Cl)cc2)n2cc[n+](CC(OCc3ccc(Cl)cc3Cl)c3ccc(Cl)cc3Cl)c2)cc1 (configuration not stated),i,i,i,nt,nt
COc1ccc(CN2C(=O)NC(=O)/C(=C\c3cc(OC)c(OC)c(OC)c3)C2=O)cc1,i,i,i,i,i
CCS(=O)(=O)Nc1cccc(C(=C2CCCCC2)c2cnc[nH]2)c1,i,i,i,nt,nt
CC(C)N1CCN(Cc2c[nH]c3ccccc23)CC1CCO (configuration not stated),i,i,i,i,i
C[N+](C)(N)CCOC(=O)C(O)(c1ccccc1)C1CCCCC1 (configuration not stated),i,i,i,-8.22*,i
Cc1c(C=O)c2ccccc2n1Cc1ccc([N+](=O)[O-])cc1,i,i,-5.27*,i,i
C=CCC1(CN2CCCCCC2=O)C(=O)NC(=O)NC1=O,i,i,i,i,i
COc1ccc(CNCCc2ccc3c(c2)OCO3)cc1Br,i,i,i,i,i
C=C(COC(C)=O)CC1CC(O)[C@]2(C)OC3CC4OC5C[C@]6(C)O[C@]7(C)CCC8OC9C[C@]%10(C)OC%11C(C)=CC(=O)OC%11CC%10OC9C[C@@H](C)C8OC7CC6O[C@]5(C)C/C=C\C4OC3CC2O1 (some centres not stated),nt,nt,nt,i,18.4*
Cn1cc(/C=C2\C(=O)NC(=O)N(c3ccccc3)C2=O)c2ccccc21,i,i,i,-7.82*,i
Cc1cccc(N2C(=O)NC(=O)/C(=C\c3ccc4c(c3)CCCN4Cc3ccccc3)C2=O)c1,i,11.9*,i,i,i
CCS(=O)(=O)NCc1nnc2n1-c1ccc(Br)cc1C(c1ccccc1Cl)=NC2,i,i,i,i,i
SMILES,MrgX1 ag,MrgX1 PAM,MrgX1 antag,RGS4 pot,RGS4 inh
CC[N+](CC)(CC)CCCOC(=O)C(O)(c1ccccc1)C1CCCCC1 (configuration not stated),i,i,i,-8.21*,i
CCC(C)n1c(O)c(C=NCC2CCCO2)c(=O)[nH]c1=S (configuration not stated),i,i,i,-10.2*,i
CC[n+]1c(/C=C/N(C)c2ccccc2)sc2ccc(Cl)cc21,i,i,i,-9.53*,i
CC/C(=N\N1CCCCCC1)c1c(O)n(-c2ccc(C)cc2)c(=O)[nH]c1=O,i,11.3*,i,i,i
O=C(CCC(=O)N1C[C@H]2C[C@@H](C1)c1cccc(=O)n1C2)NCc1ccccc1,i,i,i,i,i
CC1CCN(C(=O)CCl)CC1,i,i,i,i,i
CN(C)c1ccc(/C=C/C=C2/C(=O)NC(=O)N(c3ccccc3)C2=O)cc1,nt,nt,nt,i,i
Cc1cc(-c2ccccc2)cc(-c2ccccc2)[n+]1CCc1ccccc1,i,i,-4.63*,-8.18*,i
Oc1cc(Cl)ccc1Oc1ccc(Cl)cc1Cl,i,i,i,-7.06*,i
CC(C)c1oc(=O)cc2c1[C@@H](O)[C@H]1OC(=O)[C@@]3(C)C[C@@H](O)[C@@H](O)[C@@]2(C)C13 (some centres not stated),i,i,i,i,i
Cc1ncc(CN2CCCC(C(=O)c3ccc(C(C)(C)C)cc3)C2)s1 (configuration not stated),i,i,i,i,i
CCOC(=O)c1c(C)n(Cc2ccccc2)c2ccc(OCC(O)CNC(C)(C)C)cc12 (configuration not stated),i,i,-4.74*,i,i
CCCNC(=O)c1c(N)n(CC2CCCO2)c2nc3ccccc3nc12 (configuration not stated),i,i,i,i,i
NC(=O)c1cn(C2OC(CO)C(O)C2O)c2ncnc(N)c12 (configuration not stated),i,i,i,i,i
Cc1cccc(NP(=O)(Oc2ccccc2F)Oc2ccccc2F)c1,i,i,i,-7.78*,i
COc1cc(OC)c(OC)cc1CNCCc1ccc2c(c1)OCO2,i,i,i,i,i
CCOC(=O)C1=C(N)Oc2ccccc2C12C(=O)N(CC(=O)OC)C(CC(=O)OC)=C2C(=O)OC (configuration not stated),i,i,i,i,i
C#CC1(OC(=O)c2ccccc2)CC(C)N(C)CC1C (configuration not stated),i,i,i,-7.03*,i
Cc1ncc(CN2CCCC(C(=O)c3sccc3C)C2)s1 (configuration not stated),i,i,i,i,i
CCN(CC)CCCOC(=O)C(OC(C)C)(c1ccccc1)c1ccccc1,i,i,i,-10.6*,i
Clc1ccc(C[n+]2c(-c3ccccc3)cc(-c3ccccc3)cc2-c2ccccc2)cc1,i,i,-6.86*,-8.1*,i
COc1ccccc1CN1CCN(C(=O)COc2ccc3ccccc3c2)CC1,i,i,i,i,i
Cc1c(OC(=O)N(C)C)ccc2c1O/C(=C\c1ccco1)C2=O,i,i,i,i,i
